# Measured values: PMC2633472 (European journal of pharmacology, 2008)
# Entries after “also recorded” stand apart in the source; their conditions may differ.
# Tests used:
# [1] = test system: Sprague-Dawley rats; assay: Conditioned taste aversion test; format: in vivo, rat
# [2] = test system: Sprague-Dawley rats; assay: MCH-induced food intake in satiated rats; format: in vivo, rat; conditions: 2 nmole i.c.v.
# In short: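 Cannulated male Sprague-Dawley rats were kept in wire-bottom cages >3 weeks and screened by drinking >5 ml/1 h after 50 ng angiotensin II. Satiated rats got 10 μl i.c.v. over 2 min at 7–8 a.m.: aCSF, MCH 2 nmole, or MCH plus test compound (1 or 5 nmole). Vehicles were DMSO-matched (up to 5% v/v). Food came 10 min later; cumulative intake over 4 h; ANOVA/Bonferroni.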
# [3] = target: T1, rat MCH1 receptor (Rattus norvegicus, UniProt P97639); assay: MCH-induced Ca2+ mobilization; format: cell-based
# T1 sequence (P97639 whole entry): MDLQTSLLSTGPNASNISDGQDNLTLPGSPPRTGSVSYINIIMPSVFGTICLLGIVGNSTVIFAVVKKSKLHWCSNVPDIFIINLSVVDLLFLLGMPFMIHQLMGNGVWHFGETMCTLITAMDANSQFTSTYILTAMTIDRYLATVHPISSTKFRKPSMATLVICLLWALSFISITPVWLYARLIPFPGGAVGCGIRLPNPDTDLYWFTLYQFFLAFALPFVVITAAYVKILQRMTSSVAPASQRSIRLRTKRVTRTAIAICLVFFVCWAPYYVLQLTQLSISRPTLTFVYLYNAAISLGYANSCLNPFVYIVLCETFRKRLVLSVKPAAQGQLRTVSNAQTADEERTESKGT
# [4] = target: T1, rat MCH1 receptor; format: binding
# [5] = target: MCH2R (Homo sapiens, UniProt Q969V1); assay: Selectivity FLIPR activity assay; format: cell-based
# MCH2R, sequence (Q969V1 whole entry): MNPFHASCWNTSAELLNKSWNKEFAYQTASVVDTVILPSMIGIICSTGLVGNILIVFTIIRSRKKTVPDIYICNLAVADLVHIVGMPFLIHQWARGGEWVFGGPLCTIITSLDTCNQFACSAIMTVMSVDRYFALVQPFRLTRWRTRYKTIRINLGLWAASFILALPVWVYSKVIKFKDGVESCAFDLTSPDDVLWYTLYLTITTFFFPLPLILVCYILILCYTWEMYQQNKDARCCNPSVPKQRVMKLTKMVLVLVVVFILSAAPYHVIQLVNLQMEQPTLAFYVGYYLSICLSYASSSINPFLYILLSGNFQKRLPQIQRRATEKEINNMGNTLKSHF
# In short: (§1)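 Calcium FLIPR format: receptor-expressing cells were loaded 1 h at 37°C with fluo-4 in Hanks' balanced salt solution plus 20 mM HEPES (pH 7.4). Receptor activation was then measured as intracellular Ca2+ fluorescence in the presence of increasing test compound concentrations. The top concentration reported was 10 uM.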
# [6] = target: NPY2R (Homo sapiens, UniProt P49146); assay: Selectivity FLIPR activity assay; format: cell-based
# NPY2R, sequence (P49146 whole entry, species assumed): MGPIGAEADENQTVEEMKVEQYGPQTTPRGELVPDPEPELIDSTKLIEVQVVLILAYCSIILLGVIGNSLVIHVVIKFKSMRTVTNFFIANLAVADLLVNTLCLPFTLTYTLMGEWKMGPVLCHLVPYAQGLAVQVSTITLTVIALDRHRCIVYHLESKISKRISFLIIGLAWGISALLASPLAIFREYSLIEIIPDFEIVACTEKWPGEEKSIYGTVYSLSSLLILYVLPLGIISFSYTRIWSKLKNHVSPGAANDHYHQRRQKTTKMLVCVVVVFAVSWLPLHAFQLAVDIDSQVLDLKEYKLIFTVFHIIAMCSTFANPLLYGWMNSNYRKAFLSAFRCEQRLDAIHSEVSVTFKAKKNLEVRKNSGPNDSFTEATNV
# In short: as §1
# [7] = target: GPR10 (Homo sapiens, UniProt P49683); assay: Selectivity FLIPR activity assay; format: cell-based
# GPR10, sequence (P49683 whole entry, species assumed): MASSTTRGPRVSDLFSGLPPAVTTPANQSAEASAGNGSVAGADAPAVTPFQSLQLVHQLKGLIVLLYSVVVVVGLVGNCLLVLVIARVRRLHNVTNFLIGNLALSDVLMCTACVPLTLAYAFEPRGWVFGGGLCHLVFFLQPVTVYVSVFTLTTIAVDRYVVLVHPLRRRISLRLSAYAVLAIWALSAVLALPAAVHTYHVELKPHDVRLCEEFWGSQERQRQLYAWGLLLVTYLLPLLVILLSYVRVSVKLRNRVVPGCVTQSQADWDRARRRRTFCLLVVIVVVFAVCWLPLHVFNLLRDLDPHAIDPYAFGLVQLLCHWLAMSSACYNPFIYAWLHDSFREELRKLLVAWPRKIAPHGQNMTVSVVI
# In short: as §1
# [8] = target: Opiate κ (KOR) (Homo sapiens, UniProt P41145); assay: Selectivity FLIPR activity assay; format: cell-based
# Opiate κ (KOR), sequence (P41145 whole entry): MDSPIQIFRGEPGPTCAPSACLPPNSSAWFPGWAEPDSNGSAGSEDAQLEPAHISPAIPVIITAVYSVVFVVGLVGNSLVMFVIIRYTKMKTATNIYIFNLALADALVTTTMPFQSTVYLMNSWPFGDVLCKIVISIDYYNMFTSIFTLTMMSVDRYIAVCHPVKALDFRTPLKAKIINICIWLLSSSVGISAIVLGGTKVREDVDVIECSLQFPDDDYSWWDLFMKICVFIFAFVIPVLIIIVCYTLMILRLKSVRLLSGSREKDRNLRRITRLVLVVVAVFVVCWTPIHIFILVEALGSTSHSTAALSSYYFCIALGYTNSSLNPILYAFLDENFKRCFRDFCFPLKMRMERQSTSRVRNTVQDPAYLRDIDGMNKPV
# In short: as §1
# [9] = target: Orexin 1R (Homo sapiens, UniProt O43613); assay: Selectivity FLIPR activity assay; format: cell-based
# In short: as §1
# [10] = target: hERG channel (Homo sapiens, UniProt Q12809); assay: in vitro hERG electrophysiology assay; format: cell-based
# hERG channel, sequence (Q12809 whole entry): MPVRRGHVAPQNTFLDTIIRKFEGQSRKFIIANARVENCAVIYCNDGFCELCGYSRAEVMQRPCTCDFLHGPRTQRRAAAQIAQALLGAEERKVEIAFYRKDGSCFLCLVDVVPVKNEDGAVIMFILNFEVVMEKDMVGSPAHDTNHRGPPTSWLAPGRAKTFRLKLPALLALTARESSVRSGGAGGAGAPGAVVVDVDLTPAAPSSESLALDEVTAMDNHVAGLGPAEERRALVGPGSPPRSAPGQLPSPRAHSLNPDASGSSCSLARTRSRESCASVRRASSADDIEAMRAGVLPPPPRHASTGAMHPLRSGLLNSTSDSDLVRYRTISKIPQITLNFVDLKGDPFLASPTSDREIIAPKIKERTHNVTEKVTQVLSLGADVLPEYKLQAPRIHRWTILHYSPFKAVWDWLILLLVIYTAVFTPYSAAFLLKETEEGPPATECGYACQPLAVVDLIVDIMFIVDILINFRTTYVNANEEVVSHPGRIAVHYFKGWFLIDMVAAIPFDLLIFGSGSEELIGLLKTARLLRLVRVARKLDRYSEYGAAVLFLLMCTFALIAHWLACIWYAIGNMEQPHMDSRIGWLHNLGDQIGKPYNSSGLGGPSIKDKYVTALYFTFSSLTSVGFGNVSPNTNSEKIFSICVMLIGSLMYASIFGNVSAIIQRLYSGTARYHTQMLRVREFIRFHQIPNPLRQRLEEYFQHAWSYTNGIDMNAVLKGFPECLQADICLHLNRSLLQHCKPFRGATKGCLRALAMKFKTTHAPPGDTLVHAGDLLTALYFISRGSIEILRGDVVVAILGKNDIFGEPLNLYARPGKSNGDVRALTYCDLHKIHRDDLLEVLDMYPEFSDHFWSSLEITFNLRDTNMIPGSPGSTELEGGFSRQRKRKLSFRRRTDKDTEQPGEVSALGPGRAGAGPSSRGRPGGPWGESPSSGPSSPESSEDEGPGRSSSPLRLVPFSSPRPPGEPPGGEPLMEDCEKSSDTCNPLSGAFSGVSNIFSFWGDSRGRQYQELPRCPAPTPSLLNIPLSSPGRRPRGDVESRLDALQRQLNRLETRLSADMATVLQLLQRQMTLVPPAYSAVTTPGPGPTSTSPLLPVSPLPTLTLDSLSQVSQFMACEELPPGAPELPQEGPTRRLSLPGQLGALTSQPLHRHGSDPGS
# [11] = target: Adenosine A1 (Homo sapiens, UniProt P30542); assay: Radioligand displacement; format: binding
# Adenosine A1, sequence (P30542 whole entry): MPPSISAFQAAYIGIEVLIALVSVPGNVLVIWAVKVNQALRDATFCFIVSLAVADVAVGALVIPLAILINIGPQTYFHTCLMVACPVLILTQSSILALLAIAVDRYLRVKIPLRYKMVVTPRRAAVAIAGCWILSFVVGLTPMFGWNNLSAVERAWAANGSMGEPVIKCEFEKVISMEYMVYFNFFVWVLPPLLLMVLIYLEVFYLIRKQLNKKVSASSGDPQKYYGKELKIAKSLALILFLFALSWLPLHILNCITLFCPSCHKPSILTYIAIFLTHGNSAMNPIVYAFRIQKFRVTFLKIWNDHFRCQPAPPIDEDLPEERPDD
# [12] = target: Adenosine A2A (Homo sapiens, UniProt P29274); assay: Radioligand displacement; format: binding
# [13] = target: Adrenergic β1/β2; assay: Radioligand displacement; conditions: read-out: BINDING Adrenergic β1/β2; displacement of specific radioactive ligand
# [14] = target: Dopamine D2s (Homo sapiens, UniProt P14416); assay: Radioligand displacement; format: binding
# [15] = target: Dopamine D1 (Homo sapiens, UniProt P21728); assay: Radioligand displacement; format: binding
# Dopamine D1, sequence (P21728 whole entry): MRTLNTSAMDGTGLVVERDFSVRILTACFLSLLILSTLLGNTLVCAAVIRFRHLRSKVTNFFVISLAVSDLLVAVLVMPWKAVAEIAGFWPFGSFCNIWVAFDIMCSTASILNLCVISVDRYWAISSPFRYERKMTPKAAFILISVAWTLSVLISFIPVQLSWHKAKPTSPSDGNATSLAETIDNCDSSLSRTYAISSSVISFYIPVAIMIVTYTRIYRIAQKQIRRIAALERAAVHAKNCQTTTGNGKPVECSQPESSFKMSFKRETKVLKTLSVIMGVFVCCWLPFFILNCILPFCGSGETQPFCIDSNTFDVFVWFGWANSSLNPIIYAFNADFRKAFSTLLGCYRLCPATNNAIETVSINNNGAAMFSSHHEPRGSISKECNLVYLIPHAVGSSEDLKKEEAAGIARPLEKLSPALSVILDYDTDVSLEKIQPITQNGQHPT
# [16] = target: GPR103 (Homo sapiens, UniProt Q96P65); assay: Radioligand displacement; format: binding
# [17] = target: Histamine H1 (Homo sapiens, UniProt P35367); assay: Radioligand displacement; format: binding
# [18] = target: Muscarinic M2 (Homo sapiens, UniProt P08172); assay: Radioligand displacement; format: binding
# [19] = target: Muscarinic M3 (Homo sapiens, UniProt P20309); assay: Radioligand displacement; format: binding
# [20] = target: Prostanoid EP4 (Homo sapiens, UniProt P35408); assay: Radioligand displacement; format: binding
# Prostanoid EP4, sequence (P35408 whole entry): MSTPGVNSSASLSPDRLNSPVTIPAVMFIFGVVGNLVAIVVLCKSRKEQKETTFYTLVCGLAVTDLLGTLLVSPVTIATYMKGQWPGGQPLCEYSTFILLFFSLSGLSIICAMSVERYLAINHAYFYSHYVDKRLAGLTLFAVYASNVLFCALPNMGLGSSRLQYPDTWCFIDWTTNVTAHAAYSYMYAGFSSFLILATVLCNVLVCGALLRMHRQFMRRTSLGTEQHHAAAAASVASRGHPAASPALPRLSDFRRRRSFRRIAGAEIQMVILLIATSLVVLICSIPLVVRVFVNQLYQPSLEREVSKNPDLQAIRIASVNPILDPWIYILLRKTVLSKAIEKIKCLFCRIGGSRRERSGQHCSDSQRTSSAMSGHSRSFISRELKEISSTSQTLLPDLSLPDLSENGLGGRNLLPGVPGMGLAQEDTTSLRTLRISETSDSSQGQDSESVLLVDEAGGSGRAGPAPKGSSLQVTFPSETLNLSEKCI
# [21] = target: Opiate μ (OP3, MOP) (Homo sapiens, UniProt P35372); assay: Radioligand displacement; format: binding
# Opiate μ (OP3, MOP), sequence (P35372 whole entry): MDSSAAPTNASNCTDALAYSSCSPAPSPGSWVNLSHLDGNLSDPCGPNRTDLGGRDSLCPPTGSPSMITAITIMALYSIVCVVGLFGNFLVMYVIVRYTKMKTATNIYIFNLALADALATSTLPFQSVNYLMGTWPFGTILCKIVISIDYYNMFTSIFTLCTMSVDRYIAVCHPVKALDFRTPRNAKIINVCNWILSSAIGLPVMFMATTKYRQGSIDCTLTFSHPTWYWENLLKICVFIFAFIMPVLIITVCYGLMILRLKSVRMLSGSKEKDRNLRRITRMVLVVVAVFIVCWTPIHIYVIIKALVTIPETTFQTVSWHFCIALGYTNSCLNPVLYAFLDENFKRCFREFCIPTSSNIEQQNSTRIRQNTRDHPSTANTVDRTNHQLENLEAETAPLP
# [22] = target: Phorobol Ester; assay: Radioligand displacement; conditions: read-out: BINDING Phorobol Ester; displacement of specific radioactive ligand
# [23] = target: Rolipram; assay: Radioligand displacement; conditions: read-out: BINDING Rolipram; displacement of specific radioactive ligand
# [24] = target: Nicotinic Acetylcholine α1, Bungarotoxin (Homo sapiens, UniProt P02708+P07510+Q07001); assay: biochemical; format: binding
# [25] = target: Transporter, Norepinephrine (NET) (Homo sapiens, UniProt P23975); assay: Radioligand displacement; format: binding
# [26] = Pharmacokinetics in rats after intravenous administration; format: in vivo; conditions: rat, plasma, 5 mg/kg
# [27] = test system: Sprague-Dawley rats; assay: Spontaneous locomotor activity; format: in vivo, rat
# In short: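 Cannulated male Sprague-Dawley rats were acclimatized 60 min to a novel home cage, removed, given vehicle or 5 nmole test compound i.c.v., and returned at once. An infrared beam monitor (4 × 8 frame) recorded 60 min. Beam breaks changing location counted as ambulatory; all others as non-ambulatory fine movement. n=10.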
compound,measurement,setting,value
"[Cl-].[Li+] [LiCl, Lithium chloride, reference compound]",taste aversion effect,"[1]; 300 mg/kg, i.p., positive control, P<0.01 vs. vehicle group",robust taste aversion effect
"CSCC[C@@H]1NC(=O)[C@@H](NC(=O)[C@H](CCCNC(=N)N)NC(=O)[C@H](CC(C)C)NC(=O)[C@H](CCSC)NC(=O)[C@H](CC(=O)O)NC(=O)[C@H](Cc2ccccc2)NC(=O)[C@@H](N)CC(=O)O)CSSC[C@@H](C(=O)N[C@@H](Cc2c[nH]c3ccccc23)C(=O)N[C@@H](CCC(N)=O)C(=O)N[C@H](C(=O)O)C(C)C)NC(=O)[C@@H]2CCCN2C(=O)[C@H](CCCNC(=N)N)NC(=O)[C@H](Cc2ccc(O)cc2)NC(=O)[C@H](C(C)C)NC(=O)[C@H](CCCNC(=N)N)NC(=O)CNC(=O)[C@H](CC(C)C)NC1=O [MCH, Melanin-concentrating hormone]",feeding after intracerebroventricular injection,[2],induced rapid and robust feeding
"C[C@@H](CNCc1ccccc1)N1C[C@H](CCCNC(=N)N)N(CCc2cccc(F)c2)C1=S [TPI 1361-17, N-(3-{(4S)-1-[(1S)-2-(benzylamino)-1-methylethyl]-3-[2-(3-fluorophenyl)ethyl]-2-thioxoimidazolidin-4-yl}propyl)guanidine]",pA2 (Schild regression),[3]; MCH dose response curves with increasing concentrations of antagonist,9.43
same,effect on basal Ca2+ level by itself,"[3]; compound alone, no MCH",did not change the basal Ca^2+ level
same,Schild regression slope,[3]; r^2 = 0.975,1.085 ± 0.010
same,IC50,[4],31.8 ± 8.66 nM
same,displacement of the binding of [125I] MCH,[4]; rat MCH1 receptor membranes,completely displaced
same,selectivity for MCH1 receptor compared to human MCH2 receptor,[5],"more than 1,000 fold"
same,selectivity for MCH1 receptor compared to neuropeptide Y2,[6],"more than 1,000 fold"
same,selectivity for MCH1 receptor compared to prolactin releasing peptide receptor,[7],"more than 1,000 fold"
same,selectivity for MCH1 receptor compared to kappa opioid receptors,[8],"more than 1,000 fold"
same,selectivity for MCH1 receptor compared to orexin 1R,[9],"more than 1,000 fold"
same,IC50,[10],> 10000 nM
same,activity in a hERG channel assay,[10]; result in words,not show activity; also recorded: no activity was detected
same,IC50,[11],> 1000 nM
same,IC50,[12],> 1000 nM
same,IC50,[13],> 1000 nM
same,IC50,[14],> 1000 nM
same,IC50,[15],> 1000 nM
same,IC50,[16],> 1000 nM
same,IC50,[17],> 1000 nM
same,IC50,[18],> 1000 nM
same,IC50,[19],> 1000 nM
same,IC50,[20],> 1000 nM
same,IC50,[21],> 1000 nM
same,IC50,[22],> 1000 nM
same,IC50,[23],> 1000 nM
same,IC50,[24],> 1000 nM
same,IC50,[25],> 1000 nM
same,Tmax,[26],4.98 min
same,AUC(0-inf),"[26]; AUC0-∞ (mean value), intravenous, mean",2440 ng·h/mL
same,half-life,"[26]; plasma elimination half-life (mean value), intravenous, mean",2.7 h
same,ambulatory and non-ambulatory movements vs vehicle,"[27]; five nmole i.c.v., monitored for 60 minutes",no significant differences
same,detectable changes in movement,[27]; five or one nmole i.c.v.,did not exhibit any detectable changes in movement
same,aversive effect in taste aversion test,"[1]; 10 nmole, i.c.v., saccharin preference",did not result in any aversive effect
